Active and inactive are the calls of the source. The calls are words filed in the database; no cut-off is given here.
Assays:
[1] = test system: U-251; assay: Antitumor activity against human U-251 cells xenografted in nude mouse assessed as tumor inhibition ratio at 24 mg/kg, ip administered once every two days for 21 days relative to control; assay type: functional; settings: U-251, 504 h, time 21 day
Outline: (§1)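 1×10^6 tumor cells injected s.c. into the right flank of nude mice. At mean tumor volume 60–80 mm³, animals randomized to vehicle or treatment groups (n = 6). Compound in 5% v/v DMSO/saline given i.p. every 2 days. Tumor size and weight recorded; volume = lw²/2 from length and width. Body weight tracked as the systemic toxicity index.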

[2] = test system: U-251; assay: Antitumor activity against human U-251 cells xenografted in nude mouse assessed as tumor inhibition ratio at 48 mg/kg, ip administered once every two days for 21 days relative to control; assay type: functional; settings: U-251, 504 h, time 21 day; outline: as §1
[3] = test system: HCT-116; assay: Antiproliferative activity against human HCT-116 cells incubated for 48 hrs by MTT assay; assay type: functional, cell-based; settings: HCT-116, 48 h
Outline: (§2)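 Monolayer cells in DMEM with 10% FBS, penicillin and streptomycin, 37°C, 5% CO2. Exponentially growing cells were seeded in 96-well plates and exposed to compound for 48 h. MTT was then added for 4 h at 37°C. Medium was removed, formazan dissolved in DMSO, and OD read at 490 nm. Each plate had five replicate wells, and assays were repeated three times per line.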

[4] = Toxicity in nude mouse xenografted with human MGC-803 cells assessed as effect on animal behavior at 24 to 48 mg/kg, ip administered once every two days for 21 days; assay type: organism-based; settings: in vivo, 504 h, dose 24-48 mg/kg, time 21 day; outline: as §1
[5] = test system: MGC-803; assay: Antitumor activity against human MGC-803 cells xenografted in nude mouse assessed as tumor inhibition ratio at 24 mg/kg, ip administered once every two days for 21 days relative to control; assay type: functional; settings: MGC-803, 504 h, time 21 day; outline: as §1
[6] = Cytotoxicity against HK-2 cells incubated for 48 hrs by MTT assay; assay type: toxicity, cell-based; settings: human; outline: as §2
[7] = Toxicity in nude mouse xenografted with human U-251 cells assessed as pathological changes in lung at 24 to 48 mg/kg, ip administered once every two days for 21 days by H and E staining based analysis; assay type: organism-based; settings: in vivo, 504 h, dose 24-48 mg/kg, time 21 day
Outline: (§3)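 Nude mice carrying s.c. xenografts (1×10^6 cells, right flank) randomized at 60–80 mm³ (n = 6), dosed i.p. every 2 days in 5% v/v DMSO/saline. Major organs examined by H&E staining at 200× magnification.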

[8] = test system: MGC-803; assay: Induction of ferroptosis in human MGC-803 cells assessed as accumulation of intracellular ROS level by measuring increase in red fluorescence intensity at 25 to 50 uM incubated for 24 hrs by DHE staining based confocal microscopic analysis; assay type: functional, cell-based; settings: dose 25-50 µM
[9] = Toxicity in nude mouse xenografted with human U-251 cells assessed as pathological changes in liver at 24 to 48 mg/kg, ip administered once every two days for 21 days by H and E staining based analysis; assay type: organism-based; settings: in vivo, 504 h, dose 24-48 mg/kg, time 21 day; outline: as §3
[10] = test system: MGC-803; assay: Induction of cell cycle arrest at S phase in human MGC-803 cells assessed as decrease in CDK2 protein expression level at 25 to 50 uM incubated for 24 hrs by Western blot analysis; assay type: functional, cell-based; settings: dose 25-50 µM
Outline: (§4)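 MGC-803 cells treated 25 or 50 μM for 24 h, lysed in ice-cold 1% SDS/Tris-HCl pH 7.5 buffer with EDTA, NaCl and protease inhibitors, spun 12,000g 18 min. Protein quantified by BCA; 40–50 μg resolved on 10% SDS-PAGE, transferred to PVDF, milk-blocked 2 h, primary antibody overnight, HRP secondary 1 h at RT. ECL detection with densitometry.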

[11] = test system: Supercoiled DNA; assay: Binding affinity to supercoiled circular pBR322 plasmid DNA (unknown origin) assessed as DNA intercalation by measuring migration in gel at 25 to 200 uM incubated for 4 hrs by PI and EtBr staining based gel electrophoresis; assay type: nucleic-acid assay; settings: dose 25-200 µM, in the assay text read “GelRed staining” for “PI and EtBr staining”
Outline: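 0.20 μg pBR322 DNA in relaxation buffer (10 mM Tris, 0.1 mM EDTA, 5 mM MgCl₂, 50 mM KCl, 0.01% BSA, pH 7.5), 20 μL, incubated 4 h at 37°C with or without compound at varied concentrations. Stopped with SDS/bromophenol blue/glycerol loading buffer, run on 0.8% agarose in TAE, stained with GelRed; supercoiled and linear forms scored.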

[12] = test system: MGC-803; assay: Effect on FACL4 protein expression in human MGC-803 cells at 25 to 50 uM incubated for 24 hrs by Western blot analysis; assay type: functional, cell-based; settings: dose 25-50 µM; outline: as §4
[13] = test system: MDA-MB-231; assay: Antiproliferative activity against human MDA-MB-231 cells incubated for 48 hrs by MTT assay; assay type: functional, cell-based; settings: MDA-MB-231, 48 h; outline: as §2
[14] = test system: MGC-803; assay: Antitumor activity against human MGC-803 cells xenografted in nude mouse assessed as tumor inhibition ratio at 48 mg/kg, ip administered once every two days for 21 days relative to control; assay type: functional; settings: MGC-803, 504 h, time 21 day; outline: as §1
[15] = Toxicity in nude mouse xenografted with human MGC-803 cells assessed as reduction in body weight at 24 to 48 mg/kg, ip administered once every two days for 21 days; assay type: organism-based; settings: in vivo, 504 h, dose 24-48 mg/kg, time 21 day; outline: as §1
[16] = Toxicity in nude mouse xenografted with human MGC-803 cells assessed as pathological changes in heart at 12 to 48 mg/kg, ip administered once every two days for 21 days by H and E staining based analysis; assay type: organism-based; settings: in vivo, 504 h, dose 12-48 mg/kg, time 21 day; outline: as §3
[17] = Toxicity in nude mouse xenografted with human U-251 cells assessed as pathological changes in spleen at 24 to 48 mg/kg, ip administered once every two days for 21 days by H and E staining based analysis; assay type: organism-based; settings: in vivo, 504 h, dose 24-48 mg/kg, time 21 day; outline: as §3
[18] = test system: MGC-803; assay: Induction of apoptosis in human MGC-803 cells; assay type: functional, cell-based
[19] = test system: MGC-803; assay: Induction of ferroptosis in human MGC-803 cells assessed as increase in intracellular iron level incubated for 24 hrs by FerroOrange staining based confocal microscopic analysis; assay type: functional, cell-based; settings: dose 25-50 µM
[20] = Cytotoxicity against HUVEC cells incubated for 48 hrs by MTT assay; assay type: toxicity, cell-based; settings: human; outline: as §2
[21] = test system: A549; assay: Antiproliferative activity against human A549 cells incubated for 48 hrs by MTT assay; assay type: functional, cell-based; settings: A549, 48 h; outline: as §2
[22] = test system: MGC-803; assay: Induction of cell cycle arrest in human MGC-803 cells assessed as accumulation of cells at G0/G1 phase at 100 uM incubated for 24 hrs by PI staining based flow cytometry (Rvb=59.09%); assay type: functional
[23] = Toxicity in nude mouse xenografted with human MGC-803 cells assessed as pathological changes in spleen at 12 to 48 mg/kg, ip administered once every two days for 21 days by H and E staining based analysis; assay type: organism-based; settings: in vivo, 504 h, dose 12-48 mg/kg, time 21 day; outline: as §3
[24] = Toxicity in nude mouse xenografted with human U-251 cells assessed as pathological changes in heart at 24 to 48 mg/kg, ip administered once every two days for 21 days by H and E staining based analysis; assay type: organism-based; settings: in vivo, 504 h, dose 24-48 mg/kg, time 21 day; outline: as §3
[25] = test system: MGC-803; assay: Induction of ferroptosis in human MGC-803 cells assessed as increase in mitochondrial membrane density at 5 uM incubated for 24 hrs by TEM analysis; assay type: functional, cell-based
Outline: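 Cell samples prefixed in 3% glutaraldehyde, postfixed in 1% osmium tetroxide, dehydrated through graded acetone (30–100%), embedded in Epon812, cut into 60–90 nm ultrathin sections on copper grids, stained with uranyl acetate 10–15 min and lead citrate 1–2 min at room temperature, examined by TEM.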

CN(C)CCN1C(=O)c2cccc3c(N4CCN(C(=O)CCOCCOCCOCCOCCNC(=O)CCCCC5SCC6NC(=O)NC65)CC4)ccc(c23)C1=O (stereo not given)
inhibition in vivo at 24 mg/kg [1]: 74.8%
inhibition in vivo at 48 mg/kg [2]: 76.2%
IC50 [3]: > 50 µM
Activity [4]: Non-Toxic
inhibition in vivo at 24 mg/kg [5]: 39.6%
IC50 at 48 h [6]: > 50 µM
Activity [7]: Non-Toxic
Activity [8]: Active
Activity [9]: Non-Toxic
Activity [10]: Active
Activity [11]: Active
Activity [12]: inactive
IC50 [13]: > 50 µM
inhibition in vivo at 48 mg/kg [14]: 65.5%
Activity [15]: Non-Toxic
Activity [16]: Non-Toxic
Activity [17]: Non-Toxic
Activity [18]: inactive
Activity [19]: Dose-Dependent Effect
IC50 at 48 h [20]: > 50 µM
IC50 [21]: > 50 µM
Activity [22]: 39.71%
Activity [23]: Non-Toxic
Activity [24]: Non-Toxic
Activity [25]: Active
